From PubChem
PLK1 PBD inh: inhibitors of human Plk1 polo box domain binding; Plk1 PBD phosphopeptide binding, fluorescence polarization; inhibition, %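 (tested at about 20 µM)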; hit rate 0.13% among 97,000; P53350; in the data active = inhibition above about 34%, passing the limit was not always enough
EphB4 antag: EphB4-ephrin-B2 interaction antagonism. P54760. EphB4 LBD / TNYL-RAW-Alexa532 peptide, fluorescence polarization. inhibition, % at 7 µM. hit rate 0.15% among 97,000. AID 720;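 active = inhibition above the screen-wide mean inhibition plus 3 SD, cut at about 15% in these data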;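 note: 0% = DMSO wells and 100% = excess unlabeled TNYL-RAW peptide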
PostGolgi yeast: growth inhibition of a yeast mutant, post-Golgi transport screen; post-Golgi transport phenotypic cell assay; inhibition, % at 10 µM; hit rate 0.9% among 98,000;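 note: yeast cells grown in 1536-well plates; yeast grown about 18 h at 30C before absorbance read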
PLK1 inh: PLK1 (human) kinase inhibition. AID 619. recombinant PLK1 kinase, TR-FRET peptide phosphorylation. hit rate 0.53% among 97,000. inhibition, % at 10 µM;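 active = inhibition of 50% or more in the single-concentration screen; inactive = inhibition below 50%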;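 note: 0% = DMSO max control and 100% = H-89 dihydrochloride min control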
PostGolgi ctrl: growth of the yeast control strain, post-Golgi counter-screen. efflux-deficient yeast background strain, growth absorbance A615, 16 h. inhibition, % at 10 µM. hit rate 5% among 98,000. AID 738
Rev-RRE block: inhibitors of HIV-1 Rev-RRE RNA interaction; inhibition, % at 8 µM; Rev peptide-RRE RNA binding, FRET; P05866; hit rate 0.79% among 97,000;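 active = inhibition above the screen-wide mean plus 3 SD, cut at about 35% in these data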;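 note: 0% = median DMSO wells and 100% = median Neomycin B control wells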
Target sequence (P05866 whole entry, looked up): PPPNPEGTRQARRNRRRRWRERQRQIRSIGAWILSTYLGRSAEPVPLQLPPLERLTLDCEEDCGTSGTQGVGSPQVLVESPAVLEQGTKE
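Test system – labelled RRE RNA duplex and labelled Rev peptide · Reagent – labelled Rev peptide · Doses – one concentration, 8 µM nominal · Incubation – 5 + 15 min at 25 °C · Signal – FRET fluorescence readout · Read-out basis – % inhibition of FRET ratio versus controls · Control set – DMSO wells as 0% and neomycin B wells as 100% inhibition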
Starred values were filed as active, the others as inactive; nt = no result given; [ ] = dose if it differs, or a comment. A selection: hits, their analogues and other compounds. The true share with any hit is near 6.4%. Cut-off read from the data, not from the text of the source, unless noted: active = inhibition above about 30%; inactive = the rest.

SMILES | PLK1 PBD inh | EphB4 antag | PostGolgi yeast | PLK1 inh | PostGolgi ctrl | Rev-RRE block
O=C(CNC(=O)c1cccs1)NCCN1CCN(c2ccccc2F)CC1 | nt | nt | 1 | nt | 17 | nt
CCOc1cc(S(=O)(=O)NCc2ccccn2)c(C)cc1C | -15 | -4 | -2 | -6 | 0 | 1
N#Cc1c(N)nc2c3c(sc(=N)c2c1N)NC(=O)CC3c1c(F)cccc1Cl (centres undefined) | 5 | 4 | 0 | -45 | 1 | 24
O=C1CC(=C2c3ccccc3-c3ccccc32)C(=O)N1CCCCN1CCN(c2ccccc2)CC1 | -10 | 5 | nt | -6 | nt | 1
CCOc1cc(/C=N/NC(N)=O)cc(Br)c1OCC(=O)Nc1ccccc1C | 13 | -1 | 0 | -10 | 11 | 1
Cc1ccc(S(=O)(=O)N2CCN(C(=O)CCC(=O)OCC(=O)Nc3cccc(C#N)c3)CC2)cc1 | 8 | -1 | 2 | 7 | 32* | 15
O=C1C(C=NCc2cccnc2)=C(O)c2ccccc21 | 10 | -12 | -8 | 10 | 40* | 6
O=C(CSc1nccc2ccccc12)N1CCN(c2ccccn2)CC1 | -5 | 4 | 8 | -5 | 17 | 8
CCOC(=O)c1ccc2c(c1)n(CC)c(/C=C/Nc1ccccc1)[n+]2CC | 16 | 1 | -17 | -3 | 32* | 11
Cc1cc(C(=O)CSc2nnc(Cc3ccccc3)o2)c(C)n1Cc1ccc2c(c1)OCO2 | 4 | -2 | -4 | -4 | 15 | 0
FC(F)(F)c1nnc2ccc(N3CCOCC3)nn12 | 0 | -1 | 3 | -10 | 15 | 8
COc1ccc(C(C)=O)cc1CSc1nc2cc(Cl)ccc2o1 | 3 | -5 | -6 | -3 | 47* | 16
CNc1nc(-c2ccccn2)nnc1-c1ccccc1 | 13 | 1 | 14 | -7 | 10 | 3
O=[N+]([O-])c1ccc(N/N=C/c2c[nH]c3ccccc23)cc1 | 8 | -6 | 99* | -13 | 91* | 58*[fluorescence artefact?]
Cc1cccc(NS(=O)(=O)c2cccc3nsnc23)c1 | -7 | 3 | -15 | -6 | 3 | 8
Cc1ccc(Nc2nc(N)nc(CSc3ncccn3)n2)cc1 | -6 | 1 | -4 | -15 | 2 | 0
NC(=O)C1CCN(C(=O)Nc2ccccc2)CC1 | -17 | -2 | nt | -9 | nt | 5
CC(C)(C)n1nc(-c2ccc(F)cc2)c2c(N)ncnc21 | -15 | 9 | -16 | 4 | 57* | 3
Cc1ccc(S(=O)(=O)C(C#N)c2nc3ccccc3nc2N2CCCC2)cc1 (centres undefined) | -17 | 5 | 11 | -11 | 8 | 77*
S=c1[nH]nc(-c2ccncc2)n1Cc1ccco1 | -15 | -1 | 16 | -11 | 9 | 6
CCSc1nnc(NC(=O)c2nn(C(C)C)c(=O)c3ccccc23)s1 | 22 | 6 | 7 | -14 | 30* | 3
CCN(CC)CCCN(Cc1cc2cc3c(cc2[nH]c1=O)OCCO3)C(=O)Nc1ccc(F)cc1 | -8 | -4 | 35* | -2 | 1 | -1
O=C(CSc1nc2ccccc2o1)Nc1ccc(N2CCOCC2)c(Cl)c1 | 8 | -3 | -6 | 8 | 1 | 5
CSCC[C@H](NC(=O)OC(C)(C)C)c1nnc(SCC=C(C)C)o1 | -36 | 4 | -2 | -4 | -7 | 1
N#Cc1ccccc1NC(=O)c1ccc(-c2ccccc2Cl)o1 | -3 | 6 | -7 | -8 | -3 | 2
SMILES | PLK1 PBD inh | EphB4 antag | PostGolgi yeast | PLK1 inh | PostGolgi ctrl | Rev-RRE block
CCNC(=O)COc1ccc(S(=O)(=O)Nc2ccccc2)cc1 | 9 | -5 | 5 | -8 | 4 | -2
COc1ccc(S(=O)(=O)CCC(=O)O)cc1 | -11 | 5 | 1 | -4 | 34* | 11
CCOC(=O)c1c(C)oc2ccc(O)c(CN(C)C)c12 | -17 | -2 | 6 | -6 | -3 | -4
CCC1Sc2ccccc2N(CC(=O)NCCC2=CCCCC2)C1=O (centres undefined) | -15 | 4 | -1 | -1 | 37* | 8
CC1=C(C(=O)Nc2ccccc2)C(c2ccc(C)cc2)N=C(Nc2nc3ccccc3o2)N1 (centres undefined) | -24 | 2 | 13 | -8 | 12 | 0
OC(COc1ccc(Cl)c2ccccc12)CN1CCN(c2ccccn2)CC1 (centres undefined) | nt | nt | -2 | nt | 34* | nt
O=S(=O)(Cc1ccccc1)/C1=C(\N2CCOCC2)CCCCCC1 | -8 | -8 | 9 | -9 | 40* | -1
Clc1cccc(Nc2ncnc3ccc(Br)cc23)c1 | -18 | -5 | 9 | -22 | 46* | 2
Cn1c(SCC(=O)Nc2ccc(N3CCOCC3)cc2)nnc1-c1ccccc1 | -10 | -7 | -1 | -12 | 5 | 1
Cc1cc2cc(CNC(=O)c3ccc(S(=O)(=O)N(C)C)cc3)ccc2n1C | -2 | 9 | 3 | -21 | 31* | 9
COc1ccc(NS(=O)(=O)c2c(C)cc(C)cc2C)cc1 | -11 | 0 | -3 | 9 | 21 | 16
Cc1ccc(CNc2nc(N)c([N+](=O)[O-])c(Nc3cccc(F)c3)n2)cc1 | 9 | -2 | -6 | -3 | 46* | -4
CCc1nn2c(N3CCOCC3)cc(C)nc2c1-c1ccc(F)cc1 | -4 | 0 | -4 | -28 | 45* | 9
COc1cc(OC)cc(-c2cc3nc(C)c(CCC(=O)NC(C)CCc4ccco4)c(C)n3n2)c1 (centres undefined) | -7 | 9 | 5 | -6 | 17 | 6
O=C1CC(=O)N(Cc2ccco2)C(=S)N1 | 34 | 1 | 12 | -11 | 5 | 77*
O=C1CCCc2ccccc2N1Cc1ccc(Cl)cc1Cl | 9 | -5 | 7 | -7 | 31* | 4
CCOc1ccccc1NC(=O)Cn1nnc(-c2ccc(OCC)c(OCC)c2)n1 | 24 | -4 | 12 | -16 | 3 | -6
CCOc1ccc(C(=O)Nc2cc(=O)n(C)c(=O)n2C)cc1 | 5 | -5 | nt | -5 | nt | 2
O=C(OCC(=O)N1CCN(C(=O)c2ccco2)CC1)c1ccccc1C(=O)c1ccccc1 | 6 | 11 | 4 | 5 | 3 | 7
O=c1cc(C(F)(F)F)nc(-n2[nH]c3c(c2=O)CCCC3)[nH]1 | -13 | -4 | -21 | 2 | 10 | 67*
Cc1cc(S(=O)(=O)Nc2ccc3ccccc3c2)c(C)s1 | -11 | 0 | -11 | 0 | 78* | 20
CC1=C(C(=O)OCc2ccccc2)C(c2cccnc2)n2ncnc2N1 (centres undefined) | -15 | -2 | -4 | 36 | 20 | 3
CN(c1cccc(NC(=O)CN2C(=O)c3ccccc3S2(=O)=O)c1)S(C)(=O)=O | -19 | 2 | 6 | -5 | 33* | 8
O=C(CCCC(=O)Nc1cccnc1)Nc1cccnc1 | 20 | 4 | 3 | -7 | 5 | 7
